The test system of the data set is MS2 coat protein. Briefly: apparent Kd, MS2 coat protein; higher = weaker binding; RNA-MaP array; FMN 200 µM where present. A digest of the protocol: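 The apparent Kd is the median of filtered binding-curve fits, one per cluster, to green signal normalised to red-channel RNA signal and control-cluster median Fmax. The clusters were on Illumina sequencing chips, and stalled E. coli RNA polymerase had transcribed the designs on them. Titration used SNAP-549-labelled MS2 coat protein from 0.7 or 1.5 nM, doubling to 3 µM, without and then with constant ligand, in 100 mM Tris-HCl pH 7.5, 80 mM KCl, 4 mM MgCl2, BSA, DTT, yeast tRNA and Tween-20.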

[1] abbreviates: designed as: OFF switch for flavin mononucleotide, no ligand.
[2] abbreviates: ligand present: flavin mononucleotide, designed as: OFF switch for flavin mononucleotide.
Where [3] appears, read: designed as: ON switch for flavin mononucleotide, no ligand.
Where [4] appears, read: ligand present: flavin mononucleotide, designed as: ON switch for flavin mononucleotide.

“CAAAGUUGGUAAGGAUAUCCCACAUUAUUCUGACCCGUGCAAGCUACAUGAGGAUCACCCAUGUGGGAGAAGGUGCGUUAAAGC”: the apparent Kd (usually the concentration giving half-maximal binding under the conditions of the assay) amounted to 372 nM under setting [1] and 219 nM under setting [2].
The corresponding values for “GUGUACAGAGGAUAUACAGGAGCUAGGAAACUAGCAACUUCACAUGAGGAUCACCCAUGUAGAAGGCUGUACAC” are 15.3 nM and 49.7 nM.
Take “AUCAGCUCGUCAGGAUAUACGUCACUGCGUCAGCAGUUUGGUAAGAUCACAUGAGGAUCACCCAUGUAGAAGGGACGAGCUGAU”: the “apparent Kd” value is 15.2 nM under setting [1] and 249 nM under setting [2].
For the sequence “UUGGACGUCGUAGGAUAUGUAGGAUAUUCCUACAUGAGGAUCACCCAUGUUGACAUGGAAGAAGGAAAGAAGGACGAUGUCCAU”, the “apparent Kd” value under setting [3] is 496 nM and the “apparent Kd” value under setting [4] was found to be 303 nM.
For the sequence “AAGGAUCGAGGAUAUACAUAGAUACAGAUACAUGUAGACCUACAUGAGGAUCACCCAUGUAGAAGGCGAUCAUA”, the “apparent Kd” value by setting is: under setting [1], 18.8 nM; under setting [2], 33.7 nM.
Take “AACCGACAUGAGGAUCACCCAUGUCAGGAUAUGGACUGACACCCAAAGGGUGGAGGAACCAGAAGGGACUGGGC”: the “apparent Kd” value runs as follows: under setting [1], 39.9 nM; under setting [2], 101 nM.
“GGUACUCAAAGAGUACCAAUACGAACAUGAGGAUCACCCAUGUAGGAUAUGCAAAAGCCGGAGUAGCAGAAGGACAUGUGCCUA”: the “apparent Kd” value came to 12.6 nM under setting [1] and 46.4 nM under setting [2].
Consider “UCUGCUCGAGGAUAUACAUGAGGAUCACCCAUGUAUCCCAGAAGCAUGGCCUCAGGAUGUAGAAGGCGACGCUA”, for which the “apparent Kd” value amounted to 14.1 nM under setting [1] and 18.5 nM under setting [2].
As to “UUGGACGUCGUAGGAUAUGUAGGAUAUUCCUACAUGAGGAUCACCCAUGUUGACAUGGAAGAAGGACAGAAGGUCGAUGUCCAU”, the “apparent Kd” value under setting [3] turned out to be 602 nM and the “apparent Kd” value under setting [4] came out at 9.86 nM.
For the sequence “AUCAGCUCGUCAGGAUAUACGUCACUGCGUCAGCAGUGUGGUAAGAUCACAUGAGGAUCACCCAUGUAGAAGGGAUGAGCUGAU”, the “apparent Kd” value was 13.3 nM under setting [1] and 288 nM under setting [2].
“UUUACAUACAUGAGGAUCACCCAUGUGUUCACCCAUGUAAAUCAGGAUAUAUAUAUAUAGAAUGUAUAGAAGGGAUAAUUUUUU”: the “apparent Kd” value came out at 97.5 nM under setting [1] and 99.7 nM under setting [2].
Turning to “UGAUACAUGAGGGUCUCCCAUGACAUGAGGAUCACCCAUGUGCAGGAUAUACGUGUGAUGAUAUAGUAGAAGGGCAGUCUAUGU”, the “apparent Kd” value reads like this: under setting [1], 449 nM; under setting [2], 537 nM.
As for “UUUCAGCAAGGAUAUACGGGCUGUGCUUUUCAUUUCUUACAACAUGAGGAUCACCCAUGUAGAAGGUGCUUCUU”, the “apparent Kd” value worked out at 297 nM under setting [1] and 736 nM under setting [2].
As to “GAUGAGAGAGGAUAUACAUGAGGAUCACCCAUGUAAUUUUCGGACAUGGAAGCUGGAUGUAGAAGGCUCGCAUG”, the “apparent Kd” value came to 20 nM under setting [1] and 46.2 nM under setting [2].
For “AAAAAACAUGAGGAUCACCCAUGUCAGGAUAUCCGAAAAAAAAAAAAAAAAAAAAAAAGGAGAAGGGACAAAAA”, in that order: 100 nM and 83.8 nM.
As for “AAGGCACCUGAGAAGGGUACAUGAGGAUCACCCAUGUGGCUAUUUGUGCGUCGUUGACCAAGUGUACAGGAUAUUAGGGAACGU”, the “apparent Kd” value turned out to be 98 nM under setting [1] and 32.4 nM under setting [2].
For “UUGAUGUCAUCAGGAUAUAGUAUUUAAGACAUAUCUUCUUUCUUACAUGAGGAUCACCCAUGUCGCUAGAAGGGAUGAAUGAUU”, in that order: 18.7 nM and 15.4 nM.
Regarding “GAGAAGAGGGAAGGAUAUACAUGAGGAUCACCCAUGUAGAUAGGUUUAAUAGGUUGUUGUAGUUUGUAGAAGGUCCGGUUUGUU”, the “apparent Kd” value was found to be 17.8 nM under setting [1] and 16.7 nM under setting [2].
In the case of “UGCAUGCUAGGAUAUACGGGACAUUAGGGUUCGUCGUGUGGACAUGAGGAUCACCCAUGUAGAAGGAGCGUGCU”, the “apparent Kd” value under setting [1] is 90 nM and the “apparent Kd” value under setting [2] is 345 nM.
Consider “UAUAUAUAGUAAGGAUAUGUAUUAAUGUUAUAAACAGAAGGUACUGACAUGAGGAUCACCCAUGUUUUAGUGUGGGCAUGUAGA”, for which the “apparent Kd” value amounted to 92.1 nM under setting [1] and 131 nM under setting [2].
Turning to “AAAAGAAUAAAAGGAUAUAGGAAAGGAAGUGUACUAGAAGGUUUGUUAACAUGAGGAUCACCCAUGUGCUCAGACACAGGGUGC”, the “apparent Kd” value under setting [1] came to 124 nM and the “apparent Kd” value under setting [2] is 167 nM.
The corresponding values for “GUCGAGUGAGGAUAUGGUGAGUAGUGCCUGAGCGCUGCUCACCAGAAGGCACAUGAGGAUCACCCAUGUAUAAC” are 23.7 nM and 41.7 nM.
As for “AUUUGACACGUAGGAUAUCGCUCAAAUUUAACACGAGAAGGACGAACAUGAGGAUCACCCAUGUAACAUGGAGUAGUUUAUUUG”, the “apparent Kd” value under setting [1] worked out at 76.6 nM and the “apparent Kd” value under setting [2] is 111 nM.
On to “ACGUGGCUGCCGCAGGAUAUACCCUGUUCCACAUGAGGAUCACCCAUGUUUACGAACUAUGAGAGGUAGAAGGGUGGAUGUCAUU”, for which the “apparent Kd” value under setting [3] came to 31.2 nM and the “apparent Kd” value under setting [4] was 13.9 nM.
On to “AAAAAGUGAGGAUAUACGAAAAAAAAAAAAAAAAAAGGUGAACAUGAGGAUCACCCAUGUAGAAGGCACAAAAA”, for which the “apparent Kd” value came out at 311 nM under setting [1] and 243 nM under setting [2].
Turning to “CUGCUCCGUGUAGGAUAUCCCGGCAACCAAUCGGGAGAAGGACAUGAGGAUCACCCAUGUAUGUUAUUAUCACGUGAAGCGUCC”, the “apparent Kd” value by setting is: under setting [1], 23.1 nM; under setting [2], 30.1 nM.
As for “UCAUUUUCCACAGGAUAUAUUCAUAUACAGUUGUUUGGCUCUUACAUGUUAGUAGAAGGGUGCAACAUGAGGAUCACCCAUGUA”, the “apparent Kd” value reads like this: under setting [3], 362 nM; under setting [4], 186 nM.
As to “GCCAUCGUAUGAGGAUAUGGCACCGCAACGGUGCCAGAAGGCAUGUCAAUAGACAUGAGGAUCACCCAUGUGUUAUCGAUGGCA”, the “apparent Kd” value by setting is: under setting [3], 153 nM; under setting [4], 13.9 nM.
Take “UAUAUAUAGUAAGGAUAUGUAUUAGUUUUAUAAACAGAAGGUACUGACAUGAGGAUCACCCAUGUUUUAGUGUGGGCAUGUAGA”: the “apparent Kd” value amounted to 90 nM under setting [1] and 144 nM under setting [2].
On to “CAUAUGUGCGGAGGAUAUGGGUGAAUCGGAUCGACAUGAGGAUCACCCAUGUAGCUCUUUGGCAUCUAGAAGGCCGGAUGAACG”, for which the “apparent Kd” value runs as follows: under setting [3], 25.9 nM; under setting [4], 111 nM.
With “ACCUCACAUGAGGAUCACCCAUGUUAGGAUAUCUCGGCGCCCUGUAGGCAGUAGCGCCAGAGAAGGAACGUGCA”, the “apparent Kd” value stood at 24.3 nM under setting [1] and 25.2 nM under setting [2].
As to “GACAUGGUCCAGAAGGGCUAUUUAUUUAAGUACGAUUUAGAACAGCAUAGCAGGAUAUGGCUAACAUGAGGAUCACCCAUGUUC”, the “apparent Kd” value runs as follows: under setting [3], 19.3 nM; under setting [4], 11.9 nM.
Consider “AUAUUACGAGGAUAUCGUUUUUAUCACAUGAGGAUCACCCAUGUAAUUUAUGUUUCGUUUCGAGAAGGCGUAAGUU”, for which the “apparent Kd” value is 19.8 nM under setting [1] and 22 nM under setting [2].
As to “AAUUAAUUAAUACAUGAGGAUCACCCAUGUAAUUAUUAGAUCAAGGAUAUCAGCUCGUUUAGAGCUGAGAAGGUGAUCACAUGU”, the “apparent Kd” value reads like this: under setting [3], 373 nM; under setting [4], 109 nM.
For the sequence “UGUCCAUAGCAGAAGGACAUGAAUAAACGUGAAAACAUGAGGAUCACCCAUGUAGGAUAUGCUAUGGACUAAGAGCGAAAGCUC”, the “apparent Kd” value under setting [1] stood at 34.7 nM and the “apparent Kd” value under setting [2] is 494 nM.
In the case of “UGUCAUAUAUAGAAGGGUAGUAGGGUAUUACAUGAGGAUCACCCAUGUAUUAUAGGAUAUGUGUAUAGUUUUUAUUCAAGUAUA”, the “apparent Kd” value was determined as 22.8 nM under setting [1] and 17 nM under setting [2].
As to “GCGGUUACGGUUGGCACUUAGCGAGAGGAUAUGGAAAACAAGACAUGAGGAUCACCCAUGUACUAUCAGAAGGCUCGAGCACGC”, the “apparent Kd” value is, setting by setting: under setting [3], 7.76 nM; under setting [4], 5.8 nM.
Turning to “AACAAAGACACAGGAUAUCCACAAAUACAUGAGGAUCACCCAUGUUCGAAAGGAGAAGGGUGGCACCGGUACAAUCUGGUUAUC”, the “apparent Kd” value by setting is: under setting [3], 275 nM; under setting [4], 89.3 nM.
“GUCAGCUCGUGAGGAUAUACAACACUGCUUCGGCAGUGUAUUAAGAUCACAUGAGGAUCACCCAUGUAGAAGGCAAGAGCUGAU”: the “apparent Kd” value under setting [1] turned out to be 13.2 nM and the “apparent Kd” value under setting [2] amounted to 227 nM.
For “AUCCUGCGAGGAUAUACAUAAUUUUUUUCAUUUUGACUCGAACAUGAGGAUCACCCAUGUAGAAGGUGCUACAC”, the “apparent Kd” value came to 36.7 nM under setting [1] and 32.5 nM under setting [2].
For “UUGCUCGUGUGAGGAUAUGCCGCCGUUUCGGCUGCAGAAGGUACUCUUGUACAUGAGGAUCACCCAUGUCUCUGUUGUUUCGUG”, the “apparent Kd” value runs as follows: under setting [3], 49 nM; under setting [4], 43.6 nM.
On to “UAUUAACACGAAGGAUAUGCUUACAUGAGGAUCACCCAUGUAUGUAUAUUGAUCCAGAGUUUUGAGCAGAAGGUCGUGAGUAAA”, for which the “apparent Kd” value was 32.2 nM under setting [1] and 153 nM under setting [2].
Regarding “GGAUGUCAAAGACAUCCAAUACGAACAUGAGGAUCACCCAUGUAGGAUAUGCUACUCAAAGAGUAGCAGAAGGACAUGUGUCUU”, the “apparent Kd” value by setting is: under setting [1], 30.6 nM; under setting [2], 164 nM.
With “AUGGUCAUGUUAGGAUAUGACGCGCUGUACGCAUCAGAAGGAACAUGAGGAUCACCCAUGUAUAGAGUAUUAUCGCUUACUCUC”, the “apparent Kd” value reads like this: under setting [1], 52.7 nM; under setting [2], 85.3 nM.
“AAAACAUGAGGAUCACCCAUGUAUAGAUCGGUUAAUAGAAGUGAGGAUAUGCUUAAAAUAAGGUAGCAGAAGGCACUGGGUACA”: the “apparent Kd” value amounted to 23.9 nM under setting [3] and 25.1 nM under setting [4].
As for “UUGUUGUCAGGAUAUCGUUAAUUUAAUUGUUUGUAUUAGUUCGAGAAGGGACAUGAGGAUCACCCAUGUUUGUU”, the “apparent Kd” value came out at 34.5 nM under setting [1] and 73.5 nM under setting [2].
For “ACACUGUGAGGAUAUACAUGAGGAUCACCCAUGUUAAGGAAGUCGUGGUUAAUUUAAGGUAGAAGGCGCUUAUU”, in that order: 41.3 nM and 42.8 nM.
Turning to “CUAUGGCAAGGAUAUCUUGGCUAGAACAUGAGGAUCACCCAUGUCUACUGUACUAAUAUCGGAGAAGGUGCUAGAA”, the “apparent Kd” value is, setting by setting: under setting [1], 27.6 nM; under setting [2], 19.1 nM.
